Measurements from article PMC6542277 (Journal of medicinal chemistry, 2018).
Where a SMILES comes first, the peptide text is derived from it. Bridges are numbered along the chain shown (N, C = ends). Roman numbers before positions name the chains, in order. [ ]: non-standard residue; d: D form. The star is where a group is joined. X1 = CN1C(=CC=CC=CC2=[N+](CCCCCC(=O)*)c3ccc4ccccc4c3C2(C)C)C(C)(C)c2c1ccc1ccccc21; AEEEA = NCCOCCOCCOCC(=O)O

How the values were obtained:
[1] = In vivo whole-body NIR fluorescence imaging; details: mouse, in vivo, iv, 300 uM, 150 uL
[2] = Enzymatic stability in mouse serum; type: in vitro ADME; details: 30 μM in mouse serum, 37°C, at 2 hour; HPLC of supernatant after centrifugation
In short: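 Samples taken at 0.5, 1.0, 1.5 and 2 h of serum incubation at 37°C were centrifuged at 14,000 rpm. 20 μL of supernatant was analysed by HPLC.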

[3] = Stability in PBS containing 0.1% BSA; type: physicochemical; details: 0.01 mol/L PBS, pH 7.4, 37°C, HPLC at 0.5, 2, 6 and 12 hours
EGFR = EGFR (Homo sapiens, UniProt P00533); experiment: siRNA knockdown of EGFR, confocal binding; type: cell-based; details: confocal microscopy; mean of 5 cells from 3 images; P=3.6×10^−4
Chain of EGFR (P00533 25-1210): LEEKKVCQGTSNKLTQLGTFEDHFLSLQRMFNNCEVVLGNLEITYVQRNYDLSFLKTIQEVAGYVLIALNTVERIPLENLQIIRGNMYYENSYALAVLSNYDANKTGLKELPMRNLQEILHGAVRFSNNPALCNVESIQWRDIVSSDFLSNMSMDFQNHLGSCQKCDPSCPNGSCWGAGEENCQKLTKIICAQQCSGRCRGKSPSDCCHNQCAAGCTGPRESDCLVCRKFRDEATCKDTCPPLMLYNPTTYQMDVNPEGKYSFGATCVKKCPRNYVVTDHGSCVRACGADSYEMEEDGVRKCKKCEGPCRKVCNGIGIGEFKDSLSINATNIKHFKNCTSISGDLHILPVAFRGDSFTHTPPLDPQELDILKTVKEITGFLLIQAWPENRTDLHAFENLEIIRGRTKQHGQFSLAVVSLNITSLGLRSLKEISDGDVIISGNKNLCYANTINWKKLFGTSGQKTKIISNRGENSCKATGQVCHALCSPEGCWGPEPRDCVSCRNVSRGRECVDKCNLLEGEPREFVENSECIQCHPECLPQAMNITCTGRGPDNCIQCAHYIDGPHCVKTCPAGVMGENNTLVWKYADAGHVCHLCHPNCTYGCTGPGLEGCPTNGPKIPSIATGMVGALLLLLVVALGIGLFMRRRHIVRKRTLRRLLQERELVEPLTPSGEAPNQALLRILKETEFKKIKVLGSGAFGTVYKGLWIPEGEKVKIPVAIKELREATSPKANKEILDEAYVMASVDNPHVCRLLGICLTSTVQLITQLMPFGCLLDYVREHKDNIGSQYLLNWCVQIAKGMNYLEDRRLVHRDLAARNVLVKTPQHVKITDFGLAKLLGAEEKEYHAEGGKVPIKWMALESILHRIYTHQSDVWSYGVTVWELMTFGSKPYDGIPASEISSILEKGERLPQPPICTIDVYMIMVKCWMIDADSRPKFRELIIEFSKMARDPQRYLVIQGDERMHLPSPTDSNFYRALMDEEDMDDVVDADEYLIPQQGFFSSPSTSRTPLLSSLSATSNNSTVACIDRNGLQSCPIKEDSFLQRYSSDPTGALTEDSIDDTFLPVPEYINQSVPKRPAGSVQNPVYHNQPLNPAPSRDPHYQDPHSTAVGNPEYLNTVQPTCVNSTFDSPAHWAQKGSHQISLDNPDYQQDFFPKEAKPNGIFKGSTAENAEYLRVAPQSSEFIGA

Hydrophilicity = type: physicochemical; details: triethyleneglycol linker (E3); method not given
[4] = test system: Barrett's neoplasia (HGD and EAC); experiment: Binding to human esophageal specimens ex vivo, confocal microscopy; details: for AUC of ROC curve: human FFPE esophageal specimens ex vivo, HGD and EAC versus SQ and BE
In short: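 Archived FFPE human esophagus cut at 10 μm, deparaffinized, rehydrated, then given two-step acidic plus protease antigen retrieval. Sections were blocked with protein serum for 10 min, stained with 0.5 μM heterodimer for 10 min in the dark at RT, then anti-EGFR and anti-ErbB2 antibodies with secondaries. Mean intensity came from three 20×20 μm2 epithelial boxes, avoiding saturated regions. SQ/BE/HGD/EAC groups (n = 31, 8, 23, 12) compared by unpaired t test and one-way ANOVA.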

ErbB2 = ErbB2 (Homo sapiens, UniProt P04626); experiment: siRNA knockdown of ErbB2, confocal binding; type: cell-based; details: confocal microscopy; mean of 5 cells from 3 images; P=7.8×10^−3
Chain of ErbB2 (P04626 23-1255): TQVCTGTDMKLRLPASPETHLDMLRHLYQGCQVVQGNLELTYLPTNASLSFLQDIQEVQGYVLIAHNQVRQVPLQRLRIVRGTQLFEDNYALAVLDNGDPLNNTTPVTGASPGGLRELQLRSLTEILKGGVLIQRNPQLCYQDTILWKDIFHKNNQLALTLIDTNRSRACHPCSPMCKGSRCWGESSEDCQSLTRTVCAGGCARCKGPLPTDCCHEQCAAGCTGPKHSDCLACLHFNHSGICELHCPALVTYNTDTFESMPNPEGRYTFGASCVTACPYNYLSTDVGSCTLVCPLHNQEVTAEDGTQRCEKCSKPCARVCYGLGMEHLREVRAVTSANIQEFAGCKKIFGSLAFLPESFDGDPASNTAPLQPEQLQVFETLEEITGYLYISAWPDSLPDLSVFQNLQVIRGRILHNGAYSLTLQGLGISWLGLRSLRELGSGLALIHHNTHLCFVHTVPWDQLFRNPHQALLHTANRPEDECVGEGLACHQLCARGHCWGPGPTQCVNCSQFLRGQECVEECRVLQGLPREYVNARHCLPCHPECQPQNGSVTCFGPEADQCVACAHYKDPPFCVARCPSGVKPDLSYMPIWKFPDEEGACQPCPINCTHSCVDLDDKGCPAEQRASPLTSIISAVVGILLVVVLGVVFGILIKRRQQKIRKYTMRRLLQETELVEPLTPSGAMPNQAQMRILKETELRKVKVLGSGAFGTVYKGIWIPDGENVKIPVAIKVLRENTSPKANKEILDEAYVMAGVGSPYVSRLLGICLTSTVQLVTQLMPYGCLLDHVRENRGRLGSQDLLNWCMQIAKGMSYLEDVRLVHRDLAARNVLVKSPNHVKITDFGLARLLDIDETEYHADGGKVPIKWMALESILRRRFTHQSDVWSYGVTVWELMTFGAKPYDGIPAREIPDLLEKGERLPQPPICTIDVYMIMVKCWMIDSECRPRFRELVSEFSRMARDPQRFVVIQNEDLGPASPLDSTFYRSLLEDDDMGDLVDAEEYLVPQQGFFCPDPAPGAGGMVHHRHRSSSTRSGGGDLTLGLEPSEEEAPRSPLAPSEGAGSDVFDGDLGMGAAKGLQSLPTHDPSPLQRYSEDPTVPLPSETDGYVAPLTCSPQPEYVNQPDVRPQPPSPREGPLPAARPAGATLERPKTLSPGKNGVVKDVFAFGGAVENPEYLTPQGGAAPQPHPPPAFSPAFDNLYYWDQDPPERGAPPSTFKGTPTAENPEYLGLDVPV

SKBr3 cells = experiment: Internalization, confocal images over time; type: cell-based, human
[5] = Acute toxicity on histology; type: in vivo, mouse; details: nude mice after systemic injection of 300 μM, 150 μL PBS
[6] = test system: OE33 human esophageal adenocarcinoma cells; experiment: Confocal microscopy binding validation; type: cell-based
In short: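 OE33 cells, kept in RPMI 1640 with 10% FBS and penicillin/streptomycin at 37°C, 5% CO2, grown to ~70% confluence on coverslips. Cells were blocked with 2% BSA/PBS for 30 min, given Cy5.5-labelled peptides, washed 3×, fixed in ice-cold 4% PFA for 10 min and mounted with DAPI. Confocal intensities were quantified from 3 independent images.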

OE33 xenograft tumors [7] = experiment: In vivo whole-body NIR fluorescence imaging; details: nude mice, OE33 xenograft, 300 μM in 150 μL PBS via tail vein, NIR fluorescence
[8] = test system: EGFR/ErbB2 signaling (p-EGFR, p-ErbB2, p-AKT, p-ERK) in SKBr3 cells; experiment: Effect on cell signaling, Western blot; type: cell-based, human
OE33 cells [9] = experiment: Apparent association time constant by flow cytometry; type: binding, human; details: 1 μM peptide, 4°C
In short: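 OE33 cells grown to ~80% confluence, detached with PBS-based dissociation buffer, then held with 1 μM labelled heterodimer at 4°C for periods of 0–60 min. Cells were centrifuged, washed in cold PBS and fixed in 4% PFA before flow cytometry. Median fluorescence was ratioed to peptide-free cells, and k was fitted to y(t) = Imax[1−exp(−kt)].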

OE33 cells [10] = experiment: Apparent dissociation constant by flow cytometry; type: binding, human; details: from kd on OE33 cells
In short: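 Labelled heterodimer serially diluted in PBS (0, 10, 25, 50, 100, 200 nM) and incubated with OE33 cells at 4°C for 1 h, then washed in cold PBS. Mean fluorescence was read by flow cytometry. kd = 1/ka came from a least-squares fit to I = (I0 + Imax·ka[X])/(I0 + ka[X]), where I0 is the no-peptide intensity and Imax the saturation intensity.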

OE33 xenograft tumors [11] = experiment: Biodistribution, ex vivo organ fluorescence; set-up: species or system mouse; details: nude mice, 300 μM in 150 μL PBS, 2 hours
[12] = human esophageal specimens ex vivo, confocal microscopy, 0.5 μM, 10 min, RT

Compound: C[C@H](NC(=O)CNC(=O)CNC(=O)CN)C(=O)NCC(=O)NCC(=O)NCC(=O)NCCCC[C@H](NC(=O)CNC(=O)CNC(=O)CNC(=O)[C@H](C)NC(=O)CNC(=O)CNC(=O)CN)C(=O)N[C@@H](CCCCNC(=O)CCCCC[N+]1=C(C=CC=CC=C2N(C)c3ccc4ccccc4c3C2(C)C)C(C)(C)c2c1ccc1ccccc21)C(N)=O [(GGGAGGG)2KK-Cy5.5, reference compound] (I: H-GGGAGGGKK(X1)-NH2 / II: H-GGGAGGG; amide I:8-II:C)
- tissue to tissue ratio at 2 h [1]: 1.43 ± 0.28

Compound: CN1C(=CC=CC=CC2=[N+](CCCCCC(=O)NCCCC[C@H](NC(=O)[C@H](CCCCNC(=O)COCCOCCOCCNC(=O)[C@H](Cc3ccccc3)NC(=O)[C@H](CCCNC(=N)N)NC(=O)[C@@H]3CCCN3C(=O)[C@H](CC(N)=O)NC(=O)[C@@H]3CCCN3C(=O)[C@H](CO)NC(=O)[C@@H](N)CCCCN)NC(=O)COCCOCCOCCNC(=O)[C@H](CCC(=O)O)NC(=O)[C@H](CCCNC(=N)N)NC(=O)[C@@H]3CCCN3C(=O)[C@H](CCCCN)NC(=O)[C@H](Cc3c[nH]cn3)NC(=O)[C@H](CCCNC(=N)N)NC(=O)[C@@H](N)CCC(N)=O)C(N)=O)c3ccc4ccccc4c3C2(C)C)C(C)(C)c2c1ccc1ccccc21 [QRH*-KSP*-E3-Cy5.5] (I: H-QRHKPRE[AEEEA]KK(X1)-NH2 / II: H-KSPNPRF[AEEEA]; amide I:9-II:C; N-terminus and C-terminus assumed)
- area of new formed peak (may arise from degradation) [2]: about 20%
- degradation in PBS containing 0.1% BSA [3]: No noticeable degradation
- fluorescence intensity, siCL (control) versus siEGFR (knockdown) SKBr3 cells (EGFR): significantly greater intensity
- hydrophilicity (Hydrophilicity): good hydrophilicity
- AUC of ROC curve [4]: 0.95
- fluorescence intensity with SQ and BE [4, 12]: minimal fluorescence intensity
- fluorescence signal with HGD and EAC [4, 12]: increased signal
- fluorescence intensity, siCL (control) versus siErbB2 (knockdown) SKBr3 cells (ErbB2): significantly greater intensity
- time at which internalization begins (SKBr3 cells): 8 min
- time at which internalization reaches near completion (SKBr3 cells): 40 min
- acute toxicity on histology (H&E) [5]: no evidence of acute toxicity
- binding to surface of OE33 cells ([6]; 1 μM, 30 min, 4°C): strong binding
- fluorescence intensity compared with either monomer alone ([6]; binding to OE33 cells): 3 fold
- tissue to tissue ratio at 2 h [1]: 2.39 ± 0.52
- time at which signal returns to baseline (systemic clearance) (OE33 xenograft tumors [7]): ~ 24 hours
- downstream change in AKT (p-AKT) and ERK (p-ERK) ([8]; heterodimer at 1, 5 and 20 μM): no downstream change
- phosphorylation of EGFR (p-EGFR) or ErbB2 (p-ErbB2) ([8]; heterodimer at 1, 5 and 20 μM): no change
- association time (printed in brackets after k) (OE33 cells [9]): 4.5 min
- affinity compared with either monomer alone (OE33 cells [10]): 2 fold
- uptake in kidney (OE33 xenograft tumors [11]; supports renal clearance): High uptake
- uptake in tumor relative to muscle (OE33 xenograft tumors [11]; OE33 xenograft, n = 6): 3 fold

Compound: CS(=O)(=O)CCNCc1ccc(-c2ccc3ncnc(Nc4ccc(OCc5cccc(F)c5)c(Cl)c4)c3c2)o1 [lapatinib, reference compound]
- expression of p-ErbB2, p-AKT and p-ERK ([8]; lapatinib 100 nM): reduced expression

Compound: EGF: endogenous ligand for EGFR, positive control
- phosphorylation of AKT (p-AKT) and ERK (p-ERK), positive control ([8]; EGF 100 ng/mL): strong phosphorylation activity

Compound: KSPNPRF [KSP*-Cy5.5]
- AUC of ROC curve [4]: 0.91

Compound: QRHKPRE [QRH*-Cy5.5]
- AUC of ROC curve [4]: 0.79
